The inhibition is the drop in the measured response relative to a control, in per cent. As a reminder, the Ki is the equilibrium dissociation constant of an inhibitor or competing ligand from its target. Higher therefore signals a looser hold on the target.

SMILES strings stand for the structures.

One data set relates to Jurkat cells. Nature of the data set: Cell viability. The data set is classed as cell-based, human. Particulars: 24 h, MTT. An outline of the steps:
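Jurkat cells kept in RPMI-1640 with 10% FBS, penicillin–streptomycin, NaHCO3 and glutamine at 37°C, 5% CO2. Cells were seeded at 1 × 10^4 per well. […] Viability was read by MTT kit. Mean ± SD of three independent determinations; ANOVA with Dunnett's test.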

The target in data set [1] is T1, ADA in mouse erythrocytes (Mus musculus, UniProt P03958).
T1 sequence (P03958 1-352): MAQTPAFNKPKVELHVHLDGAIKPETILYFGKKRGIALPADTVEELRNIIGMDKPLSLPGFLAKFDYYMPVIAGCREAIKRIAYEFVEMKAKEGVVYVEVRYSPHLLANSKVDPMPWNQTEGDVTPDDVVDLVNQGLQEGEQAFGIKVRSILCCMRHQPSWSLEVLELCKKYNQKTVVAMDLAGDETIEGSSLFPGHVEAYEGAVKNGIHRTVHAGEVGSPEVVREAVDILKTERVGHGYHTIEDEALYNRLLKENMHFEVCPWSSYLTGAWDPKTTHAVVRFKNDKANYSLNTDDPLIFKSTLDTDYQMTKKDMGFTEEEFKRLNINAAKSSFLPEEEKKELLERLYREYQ
Kind of data set: Inhibition of ADA-catalyzed deamination in mouse erythrocytes. Format: biochemical. Particulars: for inhibition at 100 µM: read-out: inhibition of the enzyme activity (deamination of cordycepin).

The next data set has as its target T2, human ADA2 (Homo sapiens, UniProt Q9NZK5).
T2 sequence (Q9NZK5 30-511): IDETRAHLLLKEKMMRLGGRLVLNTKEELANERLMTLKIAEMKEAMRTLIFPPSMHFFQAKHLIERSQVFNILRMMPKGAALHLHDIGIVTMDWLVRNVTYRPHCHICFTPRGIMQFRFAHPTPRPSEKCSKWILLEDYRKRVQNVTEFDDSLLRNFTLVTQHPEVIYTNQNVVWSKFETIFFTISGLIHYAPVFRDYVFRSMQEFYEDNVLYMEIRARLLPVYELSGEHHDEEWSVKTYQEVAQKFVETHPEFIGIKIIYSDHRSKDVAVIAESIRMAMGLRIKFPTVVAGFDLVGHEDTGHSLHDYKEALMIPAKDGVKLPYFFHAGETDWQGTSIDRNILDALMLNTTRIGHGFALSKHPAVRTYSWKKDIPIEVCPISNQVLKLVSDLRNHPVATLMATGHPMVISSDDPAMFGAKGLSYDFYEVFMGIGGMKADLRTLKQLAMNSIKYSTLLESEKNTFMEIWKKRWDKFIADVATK
Kind of data set: Deamination of substrates in ADA2-expressing HEK293 cells. Format: biochemical. Particulars: compared with Mock cells; substance = substrate.

Data set [2] addresses T3, ADA in human erythrocytes (Homo sapiens, UniProt P00813).
T3 sequence (P00813 1-363): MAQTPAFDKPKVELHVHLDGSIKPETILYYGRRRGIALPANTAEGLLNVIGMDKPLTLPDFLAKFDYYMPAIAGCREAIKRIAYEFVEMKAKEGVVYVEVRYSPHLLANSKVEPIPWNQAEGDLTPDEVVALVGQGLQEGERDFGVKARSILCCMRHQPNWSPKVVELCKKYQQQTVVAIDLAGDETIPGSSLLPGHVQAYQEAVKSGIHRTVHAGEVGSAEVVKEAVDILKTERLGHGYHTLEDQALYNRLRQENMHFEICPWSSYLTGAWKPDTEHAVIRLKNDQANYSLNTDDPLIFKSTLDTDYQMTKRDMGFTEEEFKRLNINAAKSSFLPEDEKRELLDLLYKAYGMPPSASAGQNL
Kind of data set: Inhibition of ADA-catalyzed deamination of cordycepin in human erythrocytes. The data set is classed as biochemical. Summed up: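 Human erythrocytes were incubated with cordycepin in 400 mmol/L sodium acetate buffer, pH 5.8, at 37°C after a 3 min preincubation. Inhibitors were present and cordycepin concentrations were varied. Reactions were stopped with acetonitrile and centrifuged. 3′-Deoxyinosine was quantified by reversed-phase HPLC (6% acetonitrile, 1.0 mL/min, 260 nm). Inhibition type and Ki were derived from Dixon plots.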

The target in data set [3] is T4, ADA1 in Jurkat cell homogenates (Homo sapiens, UniProt P00813).
T4 sequence (P00813 1-363): T3 sequence (P00813 1-363)
Kind of data set: Inhibition of cordycepin deamination in Jurkat cell homogenates. The data set is classed as biochemical. Particulars: substrate 100 μmol/L, inhibitor 50 μmol/L.

On to `Nc1ncnc2c1ncn2[C@@H]1O[C@H](CO)C[C@H]1O` [Cordycepin, 3′-deoxyadenosine], for which the “cell viability of the Jurkat cells” value with Jurkat cells (cordycepin alone) is “concentration-dependently decreased the cell viability”.
As to `O=c1c(O)c(-c2cc(O)c(O)c(O)c2)oc2cc(O)cc(O)c12` [myricetin], the inhibition at 100 µM in data set [1] was in the range of 0 to 10%.
For `Nc1ncnc2c1ncn2[C@H]1C[C@H](O)[C@@H](CO)O1` [2′-deoxyadenosine], the “deamination activity toward the substrate in ADA2-expressing HEK293 cells” value on human ADA2 is “comparable to those in Mock cells”.
As to `O=c1c(O)c(-c2ccc(O)c(O)c2)oc2cc(O)cc(O)c12` [quercetin], the inhibition at 100 µM in data set [1] lay within 0 to 10%.
In the case of `O=C1C[C@@H](c2ccc(O)cc2)Oc2cc(O)cc(O)c21` [naringenin], the inhibition at 100 µM in data set [1] is 0 to 10%.
With `OC[C@H]1O[C@@H](n2cnc3c2NC=NC[C@H]3O)C[C@@H]1O` [Pentostatin], the “effect on the cytotoxic effect of cordycepin” value in the data set on Jurkat cells (Jurkat cells cotreated with cordycepin and 50 μmol/L inhibitor) is recorded as “stronger cytotoxicity”.
Turning to `C[C@@H]1O[C@@H](O[C@H]2[C@H](Oc3cc(O)c4c(c3)O[C@H](c3ccc(O)cc3)CC4=O)O[C@H](CO)[C@@H](O)[C@@H]2O)[C@H](O)[C@H](O)[C@H]1O` [Naringin, naringin], the Ki in data set [2] was 168 ± 22.4 µM; in data set [1] (mouse erythrocytes, substrate 2′-deoxyadenosine, Dixon plot) it was 197 µM; in data set [1] (mouse erythrocytes, substrate adenosine, Dixon plot) it was 371 ± 10.1 µM; in data set [1] (mouse erythrocytes, substrate cordycepin, Dixon plot), 58.8 ± 0.7 µM. The “inhibition pattern against the cordycepin deamination” value in data set [2] (human erythrocytes, Dixon plot) is “competitively”; in data set [1] (mouse erythrocytes, Dixon plot) it was “competitive”. Besides, the “inhibition of deamination of cordycepin in Jurkat cell homogenates” value in data set [3] is reported as “moderately”. In addition, the “inhibition of cordycepin deamination in the erythrocytes (in words)” value in data set [1] (erythrocytes, 100 μmol/L cordycepin, 100 μmol/L inhibitor, 37°C (Fig.4)) is recorded as “moderately inhibited”. The inhibition at 100 µM in data set [1] was 20%.
As for `Nc1ncnc2c1ncn2[C@@H]1O[C@H](CO)[C@@H](O)[C@H]1O` [adenosine], at human ADA2, the “deamination activity toward the substrate in ADA2-expressing HEK293 cells” value is listed as “comparable to those in Mock cells”.
Take `O=c1c(O)c(-c2ccc(O)cc2)oc2cc(O)cc(O)c12` [kaempferol]: in data set [1], the inhibition at 100 µM was in the range of 0 to 10%.

The values above are taken from article PMC4448975 (Pharmacology Research & Perspectives, 2015).
